In article PMC3076580 (Investigational New Drugs, 2010):

Assays:
[1] = molecular target: purified deoxycytidine deaminase (dCDA) (Homo sapiens, UniProt P32320); test: Deoxycytidine deaminase activity; format: biochemical; details: 37°C; for deamination as substrate of dCDA: 500 μM substrate, no inhibitor
How it was run: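 Purified dCDA (source not stated) run at 37°C with 500 μM dCyd or gemcitabine as substrate and 500 μM competing compound. Every run included a blank (no substrate or inhibitor) and a substrate-only control. Stopped after 15 or 25 min with 40% w/v TCA, then neutralised with trioctylamine/trichlorotrifluoroethane […]. Substrates and the deoxyuridine or difluorodeoxyuridine products measured by reversed-phase HPLC. Unpaired t-test.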

MOLT4/C8 cells = test: Growth inhibition with or without nucleoside transport inhibitors; format: cell-based; details: Homo sapiens
How it was run: (§1)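 Cells grown in suspension in RPMI-1640-based medium and plated at 2.5.105 cells/ml. NBMPR (100 μM) or dipyridamole (4 μg/ml) was present or absent, with serial dilutions of test compound or gemcitabine. Cells counted after 72 h. Growth set relative to plated cells (0%) and untreated 72 h cells (100%). IC50 read from a straight-line interpolated curve.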

[2] = system: AG6000 cells (gemcitabine resistant A2780 variant, dCK deficient); test: Growth inhibition, SRB assay, 72 h exposure; format: cell-based; details: Homo sapiens, AG6000, 72 h
How it was run: (§2)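 Monolayer cells seeded on day 1 at 6,000 (A2780), 18,000 (AG6000) or 8,000 (C26-G) cells/well. Drug dilutions added on day 2, final 2.10−10 to […], from a 20 mM DMSO stock (DMSO ≤1%). After 72 h, fixed with ice-cold TCA for 60 min and stained with sulforhodamine B. Relative growth taken from OD versus control wells. IC50 interpolated from straight-line curves.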

[3] = system: H-146 small cell lung cancer xenograft; test: Xenograft testing, ip; format: in vivo, nude mice; details: H-146, ip at MTD
How it was run: (§3)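 Female BALB/c nude mice anaesthetised with propanidid 5 mg/10 g ip. Tumour fragments (~2 mm cubes) implanted sc in each flank. Treatment started at minimum diameter 4 mm (32 mm3): liposomal test compound or gemcitabine ip q3dx5 at MTD. RTV = Vx/V0 ×100, group median. T/C = treated/control RTV ×100; SGD counts doubling times gained. Deaths within 2 weeks after the last dose counted as toxic. Mann–Whitney U, p<0.05.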

[4] = system: L4A6 cells (cytarabine resistant L1210 variant); test: Growth inhibition, cell counting, 72 h exposure; format: cell-based, murine; details: Mus musculus, L1210, 72 h
How it was run: (§4)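 Suspension cells in RPMI-1640 with 10% FCS. L5/L4A6 medium had 60 μM 2-mercaptoethanol and 250 ng/ml gentamicin; BCLO had 3.2 mM glutamine and gentamicin; Bara-C had 5% FCS plus 5% rat serum. Seeding: 50,000 (L5), 100,000 (L4A6), 150,000 (BCLO) or 175,000 (Bara-C) cells/well. Drug (final 2.10−10 to 10−3 M) added at plating; counted at 72 h. IC50 interpolated against 0%/100% controls.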

LOX cells = test: Growth inhibition with or without nucleoside transport inhibitors; format: cell-based; details: Homo sapiens
How it was run: as §1

C26-A cells = test: Growth inhibition, SRB assay, 72 h exposure; format: cell-based, murine; details: Mus musculus
[5] = system: PANC-1 pancreatic cancer xenograft; test: Xenograft testing, ip; format: in vivo, nude mice; details: PANC-1, ip every third day for five doses at MTD
How it was run: as §3

MOLT4 cells = test: Growth inhibition with or without nucleoside transport inhibitors; format: cell-based, human; details: for IC50: Homo sapiens
How it was run: as §1

[6] = system: human colon cancer xenograft Co6044; test: Xenograft testing, oral; format: in vivo, nude mice
[7] = system: C26-G cells (gemcitabine resistant); test: Growth inhibition, SRB assay, 72 h exposure; format: cell-based, murine; details: Mus musculus
How it was run: as §2

[8] = system: MiaPaCa-2 pancreatic cancer xenograft; test: Xenograft testing, ip; format: in vivo, nude mice; details: MiaPaCa-2, ip every third day for five doses at MTD
How it was run: as §3

A2780 cells = test: Growth inhibition, SRB assay, 72 h exposure; format: cell-based; details: Homo sapiens, A2780, 72 h
How it was run: as §2

THX cells = test: Growth inhibition with or without nucleoside transport inhibitors; format: cell-based, human; details: for IC50: Homo sapiens
How it was run: as §1

[9] = system: MA-11 breast cancer xenograft; test: Xenograft testing, ip; format: in vivo, nude mice; details: MA-11, ip at MTD
How it was run: as §3

L1210/L5 cells = test: Growth inhibition, cell counting, 72 h exposure; format: cell-based, murine; details: Mus musculus, L1210, 72 h
How it was run: as §4

[10] = system: TAX II-1 malignant fibrous histiocytoma xenograft; test: Xenograft testing, ip; format: in vivo, nude mice; details: TAX II-1, ip at MTD
How it was run: as §3

[11] = system: THX malignant melanoma xenograft; test: Xenograft testing, ip; format: in vivo, nude mice; details: ip every third day for five doses at MTD
How it was run: as §3

[12] = Co6044, oral, days 1, 4 and 7, 20 mg/kg
[13] = Co6044, oral, days 1, 4 and 7, 40 mg/kg

Sequence of purified deoxycytidine deaminase (dCDA) (P32320 whole entry): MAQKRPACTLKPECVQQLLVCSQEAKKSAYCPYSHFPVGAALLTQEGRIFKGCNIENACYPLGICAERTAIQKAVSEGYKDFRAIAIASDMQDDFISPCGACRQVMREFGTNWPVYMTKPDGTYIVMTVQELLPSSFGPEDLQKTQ

For `Nc1ccn([C@H]2C[C@H](O)[C@@H](CO)O2)c(=O)n1` [dCyd, deoxycytidine], the “deamination as substrate of dCDA” value [1] was 312 pmol/hr/μl enzyme.
`Nc1ccn([C@@H]2O[C@H](CO)[C@@H](O)C2(F)F)c(=O)n1` [gemcitabine, 2′,2′-difluorodeoxycytidine] showed an IC50 (MOLT4/C8 cells; Molt4/C8, MOLT4/C8, +Dipyridamole 4 μg/ml) of 7620 ± 590 nM, an IC50 (MOLT4/C8 cells; Molt4/C8, MOLT4/C8, +NBMPR 100 μM) of 8310 ± 1200 nM and an IC50 (MOLT4/C8 cells; Molt4/C8, MOLT4/C8, no transport inhibitor) of 460 ± 120 nM. The IC50 [2] was 185000 ± 108000 nM, the “antitumor activity (in words)” value [3] was “not active” and the IC50 [4] was 8800 ± 3600 nM. For the same compound, the IC50 (LOX cells; +Dipyridamole 4 μg/ml) was 610 ± 220 nM, the IC50 (LOX cells; +NBMPR 100 μM) was 1150 ± 60 nM and the IC50 (LOX cells; no transport inhibitor) was 4.7 ± 1 nM. The IC50 (C26-A cells) was 16 ± 4 nM, the Deaths [5] was 4/9 and the IC50 (MOLT4 cells; MOLT-4, MOLT4, +Dipyridamole 4 μg/ml) was 610 ± 260 nM. The IC50 (MOLT4 cells; MOLT-4, MOLT4, +NBMPR 100 μM) was 820 ± 250 nM, the IC50 (MOLT4 cells; MOLT-4, MOLT4, no transport inhibitor) was 3 ± 3.3 nM and the “decrease in sensitivity by dipyridamole” value (MOLT4 cells; MOLT4, 4 μg/ml dipyridamole) was 203 fold. The “decrease in sensitivity by NBMPR” value (MOLT4 cells; MOLT4, 100 μM NBMPR) was 273 fold, the Deaths [6, 12] was 0/7 and the “Weight loss (%)” value [6, 12] was 0%. For the same compound, the Deaths [6, 13] was 5/7, the “Maximal T/C (%)” value [6, 13] was 8% and the “Weight loss (%)” value [6, 13] was 1%. For the same compound, the “toxicity (in words)” value ([6]; Co6044 bearing mice, oral, at similar doses as the ip administration) was “very toxic”, the IC50 [7] was 20 ± 10 nM and the Deaths [8] was 7/7. The “dFdU formed when dCyd and gemcitabine were added simultaneously” value ([1]; 500 μM each) was 1,127 pmol/hr/μl enzyme, the “deamination as substrate of dCDA” value [1] was 624 pmol/hr/μl enzyme and the IC50 (A2780 cells) was 1.5 ± 0.6 nM. The “decrease in sensitivity by dipyridamole” value (THX cells; 4 μg/ml dipyridamole) was 115 fold, the “decrease in sensitivity by NBMPR” value (THX cells; 100 μM NBMPR) was 55 fold and the IC50 (THX cells; +Dipyridamole 4 μg/ml) was 310 ± 130 nM. The IC50 (THX cells; +NBMPR 100 μM) was 150 ± 50 nM, the IC50 (THX cells; no transport inhibitor) was 2.7 ± 0.7 nM and the “antitumor activity (in words)” value [9] was “some activity”. The IC50 (L1210/L5 cells) was 1.9 ± 0.6 nM, the “antitumor activity (in words)” value [10] was “inactive” and the SGD [11] was > 6.25.
